Measured values reported in ChEMBL document CHEMBL4052828, “Discovery of 4-((7H-Pyrrolo[2,3-d]pyrimidin-4-yl)amino)-N-(4-((4-methylpiperazin-1-yl)methyl)phenyl)-1H-pyrazole-3-carboxamide (FN-1501), an FLT3- and CDK-Kinase Inhibitor with Potentially High Efficiency against Acute Myelocytic Leukemia” (J Med Chem, 2018).

Legend:
[1] = biological target: CDK2/Cyclin A1 (Homo sapiens) (UniProt P24941+P78396); experiment: Inhibition of human CDK2/Cyclin A1 assessed as residual activity at 0.123 uM using histone H1 as substrate preincubated for 20 mins followed by [gamma-33P]-ATP addition measure after 120 mins by filter binding method relative to control; type: protein-complex assay
[2] = biological target: Receptor-type tyrosine-protein kinase FLT3 (Homo sapiens) (UniProt P36888); experiment: Inhibition of human FLT3 assessed as residual activity at 0.123 uM using EAIYAAPFAKKK as substrate preincubated for 20 mins followed by [gamma-33P]-ATP addition measure after 120 mins by filter binding method relative to control
MV4-11 [3] = experiment: Growth inhibition of human MV4-11 cells at 1 uM after 72 hrs by CellTiter-Glo assay relative to control; type: functional; details: MV4-11, 72 h, read-out: GI
CDK2/Cyclin A1 = CDK2/Cyclin A1 (Homo sapiens, UniProt P24941); experiment: Inhibition of human CDK2/Cyclin A1 using histone H1 as substrate preincubated for 20 mins followed by [gamma-33P]-ATP addition measure after 120 mins by filter binding method; type: protein-complex assay
Procedure, shortened: (§1)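 Compound preincubated with kinase 20 min at room temperature. Filter-binding read-out, curve-fitted IC50; mean ± SD of three independent experiments.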

[4] = biological target: T1, Receptor-type tyrosine-protein kinase FLT3 (Homo sapiens, UniProt P36888); experiment: Inhibition of human FLT3 using EAIYAAPFAKKK as substrate preincubated for 20 mins followed by [gamma-33P]-ATP addition measure after 120 mins by filter binding method; procedure, shortened: as §1
T1 sequence (P36888 whole entry): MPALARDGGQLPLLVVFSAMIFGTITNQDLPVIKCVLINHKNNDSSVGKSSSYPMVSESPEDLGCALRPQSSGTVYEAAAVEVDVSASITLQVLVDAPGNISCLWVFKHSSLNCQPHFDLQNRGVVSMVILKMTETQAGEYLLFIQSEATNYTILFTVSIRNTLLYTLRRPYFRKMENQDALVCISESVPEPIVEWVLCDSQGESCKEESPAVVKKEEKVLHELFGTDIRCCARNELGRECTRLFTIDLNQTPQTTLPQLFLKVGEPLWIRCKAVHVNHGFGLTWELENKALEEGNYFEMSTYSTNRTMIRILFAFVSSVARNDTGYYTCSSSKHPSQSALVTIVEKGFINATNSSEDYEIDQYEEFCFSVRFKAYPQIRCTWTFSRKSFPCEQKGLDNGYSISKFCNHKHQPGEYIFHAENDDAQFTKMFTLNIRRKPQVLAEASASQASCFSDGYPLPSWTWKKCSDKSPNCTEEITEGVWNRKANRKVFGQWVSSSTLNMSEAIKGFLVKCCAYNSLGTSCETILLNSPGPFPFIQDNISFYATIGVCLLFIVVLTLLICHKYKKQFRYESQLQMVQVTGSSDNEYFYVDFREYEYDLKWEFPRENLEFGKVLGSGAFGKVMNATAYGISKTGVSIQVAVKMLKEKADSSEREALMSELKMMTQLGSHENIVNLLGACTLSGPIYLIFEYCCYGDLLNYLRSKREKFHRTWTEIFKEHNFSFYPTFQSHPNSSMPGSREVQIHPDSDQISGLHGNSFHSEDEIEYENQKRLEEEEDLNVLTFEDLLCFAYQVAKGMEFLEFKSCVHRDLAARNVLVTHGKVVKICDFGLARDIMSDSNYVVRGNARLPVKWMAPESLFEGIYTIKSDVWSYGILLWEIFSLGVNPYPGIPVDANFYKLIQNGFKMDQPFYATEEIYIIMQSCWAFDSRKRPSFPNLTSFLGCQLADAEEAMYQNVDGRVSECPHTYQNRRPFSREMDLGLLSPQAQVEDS

MV4-11 [5] = experiment: Growth inhibition of human MV4-11 cells after 72 hrs by CellTiter-Glo assay; type: functional, cell-based; details: MV4-11, 72 h
Procedure, shortened: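 MV4-11 cells grown in IMDM with 10% FBS, 2% L-glutamine and 1% pen/strep at 37 °C, 5% CO2. Seeded at 10000 cells/well and exposed to compound at various concentrations for 72 h. Viability read by CellTiter-Glo luminescence.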

[6] = Lipophilicity, log P of the compound; type: physicochemical; details: octanol/water
[7] = biological target: Cyclin-dependent kinase 4/cyclin D1 (Homo sapiens, UniProt P11802); experiment: Inhibition of human CDK4/Cyclin D1 using RB protein as substrate preincubated for 20 mins followed by [gamma-33P]-ATP addition measure after 120 mins by filter binding method; type: protein-complex assay
Procedure, shortened: (§2)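 Compound preincubated with kinase 20 min at room temperature. Reaction started with 10 μM [γ-33P]ATP and run 120 min at 25°C. Filter-binding read-out, curve-fitted IC50; mean ± SD of three independent experiments.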

CDK6/cyclin D1 = CDK6/cyclin D1 (Homo sapiens, UniProt Q00534); experiment: Inhibition of human CDK6/Cyclin D1 using RB protein as substrate preincubated for 20 mins followed by [gamma-33P]-ATP addition measure after 120 mins by filter binding method; type: protein-complex assay; procedure, shortened: as §2
RS4-11 = experiment: Growth inhibition of human RS4:11 cells after 72 hrs by CellTiter-Glo assay; type: functional; details: RS4-11, 72 h
MCF7 = experiment: Growth inhibition of human MCF7 cells after 72 hrs by CellTiter-Glo assay; type: functional; details: MCF7, 72 h
HCT-116 = experiment: Growth inhibition of human HCT116 cells after 72 hrs by CellTiter-Glo assay; type: functional; details: HCT-116, 72 h
NCI-H82 = experiment: Growth inhibition of human NCI-H82 cells after 72 hrs by CellTiter-Glo assay; type: functional; details: NCI-H82, 72 h
[8] = Terminal half life in human liver microsomes by LC-MS/MS analysis; type: ADME, microsome; details: read-out: beta t1/2 (converted)
Procedure, shortened: (§3)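 Metabolic stability measured by incubating compound in human, rat, mouse, dog and monkey liver microsomes. Terminal t1/2 determined.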

[9] = Intrinsic clearance in human liver microsomes by LC-MS/MS analysis; type: ADME, microsome; details: read-out: CLH
[10] = Terminal half life in rat liver microsomes by LC-MS/MS analysis; type: ADME, microsome; details: read-out: beta t1/2 (converted); procedure, shortened: as §3
[11] = Intrinsic clearance in rat liver microsomes by LC-MS/MS analysis; type: ADME, microsome; details: read-out: CLH
[12] = Terminal half life in mouse liver microsomes by LC-MS/MS analysis; type: ADME, microsome; details: read-out: beta t1/2 (converted); procedure, shortened: as §3
[13] = Intrinsic clearance in mouse liver microsomes by LC-MS/MS analysis; type: ADME, microsome; details: read-out: CLH
[14] = Terminal half life in dog liver microsomes by LC-MS/MS analysis; type: ADME, Canis lupus familiaris, microsome; details: read-out: beta t1/2 (converted); procedure, shortened: as §3
[15] = Intrinsic clearance in dog liver microsomes by LC-MS/MS analysis; type: ADME, Canis lupus familiaris, microsome; details: read-out: CLH
[16] = Terminal half life in cynomolgus monkey liver microsomes by LC-MS/MS analysis; type: ADME, Macaca fascicularis, microsome; details: read-out: beta t1/2 (converted); procedure, shortened: as §3
[17] = Intrinsic clearance in cynomolgus monkey liver microsomes by LC-MS/MS analysis; type: ADME, Macaca fascicularis, microsome; details: read-out: CLH
MGC-803 = experiment: Growth inhibition of human MGC803 cells after 72 hrs by CellTiter-Glo assay; type: functional; details: MGC-803, 72 h

Chain of CDK6/cyclin D1 (P24385 whole entry): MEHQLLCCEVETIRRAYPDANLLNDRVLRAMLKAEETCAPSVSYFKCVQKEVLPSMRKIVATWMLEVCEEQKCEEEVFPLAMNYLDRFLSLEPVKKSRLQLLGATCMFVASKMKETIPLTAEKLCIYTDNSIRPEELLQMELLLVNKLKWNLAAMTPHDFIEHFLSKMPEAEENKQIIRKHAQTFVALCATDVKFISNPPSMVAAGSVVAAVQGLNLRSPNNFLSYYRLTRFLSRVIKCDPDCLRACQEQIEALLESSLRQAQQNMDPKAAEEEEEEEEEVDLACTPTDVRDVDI
Chain of CDK6/cyclin D1 (Q00534 whole entry): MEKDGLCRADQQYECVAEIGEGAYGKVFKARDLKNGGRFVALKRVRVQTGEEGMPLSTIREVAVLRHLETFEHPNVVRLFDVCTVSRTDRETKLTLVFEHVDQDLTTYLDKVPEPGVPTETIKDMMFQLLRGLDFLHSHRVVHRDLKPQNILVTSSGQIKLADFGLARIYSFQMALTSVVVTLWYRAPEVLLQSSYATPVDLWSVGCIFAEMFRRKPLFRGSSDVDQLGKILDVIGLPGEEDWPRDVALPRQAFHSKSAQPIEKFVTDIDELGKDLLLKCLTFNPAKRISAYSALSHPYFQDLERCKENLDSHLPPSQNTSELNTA
Chain of Cyclin-dependent kinase 4/cyclin D1 (P11802 whole entry): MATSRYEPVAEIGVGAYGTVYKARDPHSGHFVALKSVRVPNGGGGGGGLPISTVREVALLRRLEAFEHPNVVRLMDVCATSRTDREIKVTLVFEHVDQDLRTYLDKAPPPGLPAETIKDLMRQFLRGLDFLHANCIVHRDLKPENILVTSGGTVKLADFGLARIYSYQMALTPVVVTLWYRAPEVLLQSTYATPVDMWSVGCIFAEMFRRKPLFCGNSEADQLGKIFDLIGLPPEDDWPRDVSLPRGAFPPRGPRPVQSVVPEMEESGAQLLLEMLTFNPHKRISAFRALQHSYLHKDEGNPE
Chain of Cyclin-dependent kinase 4/cyclin D1 (P24385 whole entry, further chain): as the sequence (P24385 whole entry) above

IC50 (CDK2/Cyclin A1) [nM]	IC50 [4] [nM]	IC50 (MV4-11 [5]) [nM]	SMILES	inhibition of growth at 1 µM (MV4-11 [3]) [%]	further results
			CN1CCN(Cc2ccc(NC(=O)c3n[nH]cc3Nc3ccnc4ccccc34)cc2)CC1	98.8	Activity [1]: 26.5%; Activity [2]: 27.7%
1.87	0.101		CCc1cc2c(Nc3c[nH]nc3C(=O)Nc3ccc(CN4CCN(C)CC4)cc3)ncnc2s1		
318	42.6	450	O=C(Nc1c[nH]nc1C(=O)Nc1ccc(CN2CCOCC2)cc1)c1ccccc1		
1.59	5.36		CCN(CC)Cc1ccc(NC(=O)c2n[nH]cc2Nc2ncnc3sccc23)cc1		
4.49	1.03	53	O=C(Nc1ccc(CN2CCNCC2)cc1)c1n[nH]cc1Nc1ncnc2[nH]ccc12		logP [6]: 1.22
			CN1CCN(Cc2ccc(NC(=O)c3n[nH]cc3Nc3nccc4ccccc34)cc2)CC1		Activity [1]: 60.5%; Activity [2]: 24.5%
	0.384		Cc1cc2c(Nc3c[nH]nc3C(=O)Nc3ccc(CN4CCN(C)CC4)cc3)ncnc2s1		
8.27	3.17		CN1CCN(Cc2ccc(NC(=O)c3n[nH]cc3Nc3ncnc4ccccc34)cc2)CC1		
1.9	0.576		Cc1sc2ncnc(Nc3c[nH]nc3C(=O)Nc3ccc(CN4CCN(C)CC4)cc3)c2c1C		
3.3	1.56	34	CCc1cc2c(Nc3c[nH]nc3C(=O)Nc3ccc(CN4CCOCC4)cc3)ncnc2s1		
3.03	0.32		CN1CCCN(Cc2ccc(NC(=O)c3n[nH]cc3Nc3ncnc4sccc34)cc2)CC1		
	97.4		COc1ccc2c(Nc3c[nH]nc3C(=O)Nc3ccc(CN4CCOCC4)cc3)ccnc2c1	22.2	Activity [1]: 75%
29.8	3.78		COc1ccc2ncnc(Nc3c[nH]nc3C(=O)Nc3ccc(CN4CCOCC4)cc3)c2c1	53.1	
7.34	3.52	30	Cc1sc2ncnc(Nc3c[nH]nc3C(=O)Nc3ccc(CN4CCOCC4)cc3)c2c1C		
3.36	0.623		O=C(Nc1ccc(CN2CCOCC2)cc1)c1n[nH]cc1Nc1ncnc2sccc12	98.5	IC50 [7]: 2.4 nM; IC50 (CDK6/cyclin D1): 3.88 nM; GI50 (RS4-11): 170 nM; GI50 (MCF7): 610 nM; GI50 (HCT-116): 580 nM; GI50 (NCI-H82): 290 nM; half-life [8]: 8.28 min; CLint scaled [9]: 165 mL/min/kg; half-life [10]: 7.08 min; CLint scaled [11]: 352 mL/min/kg; half-life [12]: 7.2 min; CLint scaled [13]: 765 mL/min/kg; half-life [14]: 1.5 min; CLint scaled [15]: 1330 mL/min/kg; half-life [16]: 10.9 min; CLint scaled [17]: 171 mL/min/kg; GI50 (MGC-803): 210 nM
24.1	16.9		O=C(Nc1ccc(CN2CCOCC2)cc1)c1n[nH]cc1Nc1ccnc2ccc(Br)cc12	93.7	
11.6	6.15	35	O=C(Nc1ccc(CN2CCOCC2)cc1)c1n[nH]cc1Nc1ncnc2ccsc12		
			O=C(Nc1ccc(CN2CCOCC2)cc1)c1n[nH]cc1Nc1ccnc2ccccc12	42	Activity [1]: 57.7%; Activity [2]: 40.8%

IC50 (CDK2/Cyclin A1) [nM]	IC50 [4] [nM]	IC50 (MV4-11 [5]) [nM]	SMILES	inhibition of growth at 1 µM (MV4-11 [3]) [%]	further results
697	197		COc1ccc2c(Nc3c[nH]nc3C(=O)Nc3ccc(CN4CCN(C)CC4)cc3)ccnc2c1	22.6	
1.08	1.37	11	Cc1csc2ncnc(Nc3c[nH]nc3C(=O)Nc3ccc(CN4CCOCC4)cc3)c12		
16.5	2.56 to 2.65		CN1CCN(Cc2ccc(NC(=O)c3n[nH]cc3Nc3ncnc4occc34)cc2)CC1	94.7	IC50 [7]: 5.67 nM; IC50 (CDK6/cyclin D1): 5.09 nM
2.08	0.34	19	O=C(Nc1ccc(CN2CCNCC2)cc1)c1n[nH]cc1Nc1ncnc2sccc12		logP [6]: 2.65
4.49	0.167		Cc1csc2ncnc(Nc3c[nH]nc3C(=O)Nc3ccc(CN4CCN(C)CC4)cc3)c12		
5.74	4.84		CN1CCN(Cc2ccc(NC(=O)c3n[nH]cc3Nc3ccnc4ccc(Br)cc34)cc2)CC1	97.2	
3.89	2.31		CC(C)c1cc2c(Nc3c[nH]nc3C(=O)Nc3ccc(CN4CCN(C)CC4)cc3)ncnc2s1		
13.6	0.13		CCN(CC)Cc1ccc(NC(=O)c2n[nH]cc2Nc2ncnc3[nH]ccc23)cc1		
			O=C(Nc1ccc(CN2CCOCC2)cc1)c1n[nH]cc1Nc1cc(C(F)(F)F)nc2ccccc12	4.7	Activity [1]: 99.7%; Activity [2]: 83.2%
7.25	2.06	21	O=C(Nc1ccc(CN2CCOCC2)cc1)c1n[nH]cc1Nc1ncnc2[nH]ccc12		
58.6	0.958		O=C(Nc1ccc(CN2CCOCC2)cc1)c1n[nH]cc1Nc1nc(Cl)nc2ccccc12	91.1	
287	42.4		O=C(Nc1ccc(CN2CCOCC2)cc1)c1n[nH]cc1Nc1nccc2ccccc12	50.4	
9.85	7.63	15	CC(C)c1cc2c(Nc3c[nH]nc3C(=O)Nc3ccc(CN4CCOCC4)cc3)ncnc2s1		
			COc1ccc2nccc(Nc3c[nH]nc3C(=O)Nc3ccc(CN4CCN(C)CC4)cc3)c2c1	64.4	Activity [1]: 32.5%; Activity [2]: 10.4%
5.3	0.588	23	O=C(Nc1ccc(CN2CCOCC2)cc1)c1n[nH]cc1Nc1ncnc2ccccc12		
2.05	1.05		O=C(Nc1ccc(CNC2CC2)cc1)c1n[nH]cc1Nc1ncnc2sccc12		
9.32	0.47	23	CN1CCN(Cc2ccc(NC(=O)c3n[nH]cc3Nc3ncnc4ccsc34)cc2)CC1		IC50 [7]: 3.1 nM; IC50 (CDK6/cyclin D1): 4.11 nM
